# According to PubChem BioAssay:
# Activity calls are given as the source filed them.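 The calls were made as follows, unless noted: active = potentiation averaged over duplicate wells exceeding buffer-only control mean by more than 3 SD; inactive = the rest.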
# Key:
# [1] = thallium flux activation in parental CHO cells, counter-screen for KCNQ1 potentiator project (AID 493006;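 active = duplicate-averaged activation above buffer control mean plus 5 SD of those controls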); settings: parental CHO-K1 cells, FluxOR thallium flux, at 10 µM; hits give high values
# Procedure, shortened: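 Test system: parental CHO-K1 cells, FluxOR dye-loaded / Probe or stimulus: potassium plus thallium depolarizing stimulus, 5x stock 12.5 mM K2SO4, Tl2SO4 / Timing: overnight 37 °C plating, 90 min dye, 20 min dark compound / Measured by: kinetic thallium-flux fluorescence / Read-out: max-minus-min fluorescence over baseline, percent of buffer-to-R-L3 span / Benchmarks: buffer and R-L3 controls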
# [2] = biological target: Potassium voltage-gated channel subfamily KQT member 1 (Homo sapiens) (UniProt P51787); experiment: KCNQ1 potassium channel potentiators, confirmation, FluxOR thallium flux, CHO cells, duplicates (AID 493007); settings: KCNQ1 cell line, FluxOR thallium flux fluorescence, at 10 µM; hits give high values, % of reference activator effect, buffer zero;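 as to outcome: cells depolarized by a potassium plus thallium sulfate stimulus after compound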;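 as to potentiation: 0% = buffer-only wells and 100% = R-L3 activator control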
# Procedure, shortened: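 Assay system: CHO cells carrying KCNQ1 | Controls: Buffer and R-L3 controls | Schedule: FluxOR dye loading 90 min, compound exposure 20 min, room temperature | Read-out: Baseline-normalized fluorescence change, percent of buffer-to-R-L3 range | Replicates: Each compound tested in duplicate | Technique: Kinetic thallium influx fluorescence with FluxOR dye, 10 s baseline, 110 s post-stimulus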
# [3] = biological target: Potassium voltage-gated channel subfamily KQT member 2 (Rattus norvegicus) (UniProt O88943); experiment: rat KCNQ2 channel potentiation, selectivity assay for KCNQ1 potentiator project, KCNQ2-CHO-K1 cells (AID 493009;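 active = mean duplicate potentiation above the buffer control mean plus 5 SD of buffer wells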;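 also: assay conditions were tuned for KCNQ1 rather than KCNQ2 modulators; signal is max minus min fluorescence divided by baseline after thallium stimulus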); settings: FluxOR thallium flux fluorescence, at 10 µM; hits give high values, scaled: buffer 0, activator control 100
# [4] = biological target: Potassium voltage-gated channel subfamily KQT member 1 (Homo sapiens) (UniProt P51787); experiment: KCNQ1 channel current potentiators, confirmation, orthogonal assay for KCNQ1 potentiator project, IonWorks patch clamp, KCNQ1-CHO cells (AID 493184;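 active = current rise at least 3 SD above the untreated control mean in each of two repeat wells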); settings: automated patch clamp current, at 10 µM; hits give high values
# Procedure, shortened: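 Material: KCNQ1-expressing CHO cells; doses: 10 µM final, single point; probe or stimulus: voltage step from -90 mV holding to +40 mV, 2,000 ms; signal: automated voltage clamp, amphotericin B perforated patch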
# Chain of Potassium voltage-gated channel subfamily KQT member 2 (Rattus norvegicus) (O88943 whole entry, looked up): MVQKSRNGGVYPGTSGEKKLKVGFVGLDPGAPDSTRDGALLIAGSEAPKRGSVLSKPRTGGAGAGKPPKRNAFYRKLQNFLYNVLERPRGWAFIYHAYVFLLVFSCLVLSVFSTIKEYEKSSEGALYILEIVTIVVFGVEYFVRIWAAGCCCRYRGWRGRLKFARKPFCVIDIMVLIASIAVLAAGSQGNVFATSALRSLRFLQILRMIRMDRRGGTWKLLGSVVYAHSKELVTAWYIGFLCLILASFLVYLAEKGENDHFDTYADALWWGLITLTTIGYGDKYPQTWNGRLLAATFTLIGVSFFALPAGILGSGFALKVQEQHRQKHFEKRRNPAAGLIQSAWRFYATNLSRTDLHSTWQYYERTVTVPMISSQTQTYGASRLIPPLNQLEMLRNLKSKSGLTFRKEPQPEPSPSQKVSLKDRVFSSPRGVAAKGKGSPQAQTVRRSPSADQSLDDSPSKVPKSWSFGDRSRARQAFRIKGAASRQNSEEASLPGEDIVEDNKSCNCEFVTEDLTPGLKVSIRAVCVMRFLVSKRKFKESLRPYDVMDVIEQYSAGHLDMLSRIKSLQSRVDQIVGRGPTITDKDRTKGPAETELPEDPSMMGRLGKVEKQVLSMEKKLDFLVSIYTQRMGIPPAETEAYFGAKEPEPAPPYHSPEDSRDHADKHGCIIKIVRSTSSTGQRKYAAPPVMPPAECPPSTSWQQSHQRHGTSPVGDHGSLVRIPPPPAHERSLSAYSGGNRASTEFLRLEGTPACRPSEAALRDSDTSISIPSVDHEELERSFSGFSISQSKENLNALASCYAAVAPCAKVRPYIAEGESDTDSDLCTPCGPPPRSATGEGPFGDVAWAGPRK
# Chain of Potassium voltage-gated channel subfamily KQT member 1 (Homo sapiens) (P51787 whole entry, looked up): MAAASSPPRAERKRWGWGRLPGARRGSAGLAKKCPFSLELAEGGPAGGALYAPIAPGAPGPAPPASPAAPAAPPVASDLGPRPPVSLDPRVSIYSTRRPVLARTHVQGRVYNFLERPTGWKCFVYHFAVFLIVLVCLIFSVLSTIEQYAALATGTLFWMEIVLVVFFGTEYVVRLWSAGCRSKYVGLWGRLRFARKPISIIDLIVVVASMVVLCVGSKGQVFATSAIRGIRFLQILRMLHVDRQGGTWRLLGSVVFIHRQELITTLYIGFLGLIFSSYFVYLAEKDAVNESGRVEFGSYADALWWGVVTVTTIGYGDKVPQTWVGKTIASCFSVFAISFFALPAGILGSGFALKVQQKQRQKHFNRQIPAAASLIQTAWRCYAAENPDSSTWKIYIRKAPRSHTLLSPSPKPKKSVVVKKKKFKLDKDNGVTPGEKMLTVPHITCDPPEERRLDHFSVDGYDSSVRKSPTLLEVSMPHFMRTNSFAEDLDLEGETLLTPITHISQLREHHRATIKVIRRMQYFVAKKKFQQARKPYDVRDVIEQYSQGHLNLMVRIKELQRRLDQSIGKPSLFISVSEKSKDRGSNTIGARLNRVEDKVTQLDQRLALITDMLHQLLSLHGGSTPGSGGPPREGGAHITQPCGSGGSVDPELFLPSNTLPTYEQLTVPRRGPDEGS
Structure (SMILES),outcome [1],outcome [2],outcome [3],outcome [4],activation [1],potentiation [2],potentiation [3]
O=[N+]([O-])c1cc(CN2CCCC2)ccc1Sc1ccc(Cl)cc1,inactive,inactive,inactive,inactive,–,–,–
C/C(=N\NC(=O)C1COc2ccccc2O1)c1ccc(N2CCOCC2)cc1 (stereo not given),inactive,inactive,inactive,inactive,–,–,–
COc1cccc(C(=O)NC(=S)N2c3ccccc3CC2C)c1OC (stereo not given),inactive,inactive,inactive,inactive,–,–,–
CCN1C(=O)/C(=C/c2ccc(C)s2)NC1=S,–,–,–,inactive,208% (active),57.5% (active),258% (active)
COc1ccc(NC(=O)[C@@H]2CC=C[C@@H]3CCN(C4CCCCC4)C(=O)[C@@H]32)cc1,inactive,inactive,inactive,inactive,–,–,–
O=C(Nc1ccc2[nH]c(=S)sc2c1)c1ccccc1,inactive,–,–,inactive,–,52% (active),154% (active)
COc1cccc2sc(N(CCCN(C)C)C(=O)c3ccc(S(=O)(=O)N4CCCc5ccccc54)cc3)nc12,inactive,inactive,inactive,inactive,–,–,–
CCN(c1ccccc1)S(=O)(=O)c1ccc(OC)c(OC)c1,–,–,–,inactive,167% (active),150% (active),162% (active)
O=C(NNC(=S)NC(=O)c1ccco1)c1ccc(F)cc1,–,–,–,inactive,198% (active),69% (active),232% (active)
CC(C)c1ccc(/C=N/n2c(COc3ccccc3)n[nH]c2=S)cc1,–,–,–,inactive,190% (active),512% (active),503% (active)
COc1ccc(CN2C(=O)C(O)(CC(=O)c3ccc4c(c3)OCO4)c3ccccc32)cc1OC (stereo not given),inactive,inactive,inactive,inactive,–,–,–
NS(=O)(=O)c1ccc(NC(=S)Nc2ccc(OCc3ccccc3)cc2)cc1,inactive,inactive,inactive,inactive,–,–,–
O=C(NC(=S)Nc1cccc(C(F)(F)F)c1)c1csnn1,–,–,–,inactive,595% (active),308% (active),618% (active)
COc1cccc2sc(NNC(=O)c3nc4ccccc4s3)nc12,–,–,–,inactive,300% (active),191% (active),420% (active)
C=CCn1c(=S)[nH]c2ccc(Br)cc2c1=O,–,–,–,inactive,208% (active),51% (active),200% (active)
CCCCC(Nc1ncnc2ccccc12)C(=O)O (stereo not given),inactive,inactive,inactive,inactive,–,–,–
CC(C)(C)c1cc(-c2csc(Nc3ccccc3)[n+]2Cc2ccc(C(=O)O)cc2)cc(C(C)(C)C)c1O,–,–,–,inactive,327% (active),54.5% (active),198% (active)
Cc1ccccc1NC1=NC(=S)N(c2ccccc2)C12CCCCC2,–,–,–,inactive,176% (active),26% (active),156% (active)
CN1C=CC=C/C1=C1\SC(=S)N(C2CCCCC2)C1=O,inactive,inactive,inactive,inactive,–,–,–
CCOc1ccc(C(C#N)N2CCOCC2)cc1OC (stereo not given),inactive,inactive,inactive,inactive,–,–,–
O=C(CSc1nc2ccccc2s1)c1cc2ccccc2o1,inactive,inactive,inactive,inactive,–,–,–
CCC/C=N/NC(=O)c1[nH]c2c([N+](=O)[O-])cccc2c1C,inactive,inactive,inactive,inactive,–,–,–
CN(CC(=O)Nc1c(Cl)cccc1Cl)C(=O)c1n[nH]c2ccccc12,inactive,inactive,inactive,inactive,–,–,–
CNC(=O)c1cc(-c2ccc(Cl)cc2)n(-c2ccccc2)n1,inactive,inactive,inactive,inactive,–,–,–
CCN(c1ccccc1)S(=O)(=O)c1ccc(NC(=O)c2nc(S(C)(=O)=O)ncc2Cl)cc1,inactive,inactive,–,inactive,–,–,156% (active)
c1ccc2c(c1)OCC(CNc1ncnc3nc[nH]c13)O2 (stereo not given),–,–,–,inactive,227% (active),46% (active),194% (active)
Cn1cccc1/C=N/n1c(-c2ccc(C(C)(C)C)cc2)n[nH]c1=S,inactive,–,inactive,inactive,–,266% (active),–
CC(C)(C)CC(C)(C)NC(=S)NC1CCN(Cc2ccccc2)CC1,inactive,inactive,inactive,inactive,–,–,–
O=c1ccc(-c2ccc(S(=O)(=O)Nc3ccccc3)o2)n[nH]1,inactive,inactive,inactive,inactive,–,–,–
CCOC(=O)C1CCN(C(=O)c2c(C)oc3c2C(=O)c2ccccc2C3=O)CC1,inactive,inactive,inactive,inactive,–,–,–
